Assay results published in PubChem BioAssay AID2727 (Broad Institute, 2010).
Some of the results follow. A number with no mark means an inactive call. Activity calls are given as the source filed them.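 How the source made its calls: active means inhibition above about 80% in every replicate, not just on average (limit read from the data); inconclusive means at least half of replicates past the limit, but not all; inactive means fewer than half of replicates past the limit.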

Assay: luminescence decrease in constitutive quorum sensing strain – strain BB721, luminescence readout, counter-screen for LuxS inhibitor project, confirmation (AID 2727)
Conditions: Vibrio harveyi BB721 luminescence, 9 h; at 7.5 µM; active compounds read high
Summary of the method: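 Evaluation: Luminescence decrease marking disrupted downstream quorum sensing signalling | Assay system: V. harveyi BB721 bacterial culture | Amount: Bacterial culture diluted to starting OD600 of 0.0005 | Timing: 9 h exposure at 30 °C | Medium: AB (autoinducer bioassay) growth medium | Doses: 45 nL per well from 10 mM compound stock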

Compound | inhibition
N/C(=N\OC(=O)CCc1ccccc1)c1cccnc1 | 91.1% (active)
Cc1nn(CC(=O)Nc2ccc(F)cc2)c(=O)c2ccccc12 | 98.5% (active)
COc1cccc(NC(=O)NCc2ccc(F)cc2)c1 | 94.6% (active)
O=C(c1cc(-c2cccc(O)c2)on1)N1CCc2ccccc2C1 | 93.6% (active)
Cc1ccc(NC(=O)C2CC2c2ccccc2)cc1 (stereo not drawn) | 94.8% (active)
CN(Cc1cnccn1)C(=O)c1cc(COc2cccc(C(F)(F)F)c2)on1 | 96% (active)
Cc1ccc(Cc2nc(-c3cccc(C)c3)no2)cc1 | 92.5% (active)
O=C(COC(=O)C1CCCCC1)Nc1ccc([N+](=O)[O-])cc1 | 93.7% (active)
S=C(NCc1ccc(Cl)cc1)NC1CCCCC1 | 94.1% (active)
Cc1cc(CN(C)C(=O)c2cc(COc3ccc(C)c(C)c3)on2)n[nH]1 | 96% (active)
O=C(Nc1ccc(F)c(Cl)c1)C1CCN(S(=O)(=O)c2cccnc2)CC1 | 97.7% (active)
O=C(COc1ncnc2ccccc12)NC(=O)NCc1ccccc1 | 95.7% (active)
O=C(/C=C/c1ccc2c(c1)OCO2)NCc1ccc(F)cc1 | 94% (active)
COC(=O)C1CCN(C(=O)c2ccc3oc(Cc4ccc(Cl)cc4)nc3c2)CC1 | 95.6% (active)
CC(=O)c1cccc(OCc2cc(C(=O)NC(C)Cc3cccnc3)no2)c1 (stereo not drawn) | 92.4% (active)
Cc1cc(C(=O)OCC(=O)Nc2ccc(F)c(F)c2)c(C)o1 | 97.5% (active)
Cc1ccc(NS(=O)(=O)c2ccc3c(c2)NC(=O)CO3)cc1 | 92% (active)

Compound | inhibition
CC(CNc1ccc([N+](=O)[O-])cc1)NC(=O)c1ccccc1Br (stereo not drawn) | -4.57%
COc1ccc(/C(N)=N/OC(=O)Cc2ccccc2)cc1 | 93.6% (active)
Cc1ccccc1C(=O)Nc1ccc(N2CCCCCC2)cc1 | 91.4% (active)
O=C(Cn1cnc2ccccc2c1=O)Nc1cccc(S(=O)(=O)N2CCCCC2)c1 | 85.6% (active)
Cc1ccccc1NC(=O)CCOc1ccccc1 | 90.7% (active)
O=C(/C=C/c1ccc2c(c1)OCCO2)c1ccc(O)cc1 | 93.3% (active)
O=C1COc2ccc(S(=O)(=O)Nc3ccc(OC(F)(F)F)cc3)cc2N1 | 96.7% (active)
O=S(=O)(Nc1cccc(Oc2ccc(Cl)cc2)n1)c1ccc(F)cc1 | 99.6% (active)
CCOc1ccc(/C=N/NC(N)=S)cc1 | 92.7% (active)
CCOC(=O)c1nn(-c2cccc(C)c2)cc1C(=O)c1ccccc1 | 87.7% (active)
Cc1cccc(CSc2ccc(-c3cccs3)nn2)c1 | 94.7% (active)
COC(=O)c1ccc(SCc2ccccc2)nc1 | 96.4% (active)
O=C(CCC(=O)c1cccs1)Nc1nc2ccccc2s1 | 97.5% (active)
CC(C)(C)c1ccc(OC2=CS(=O)(=O)c3ccccc32)cc1 | 92.5% (active)
Cc1ccc(Oc2cnn(-c3ccccc3)c(=O)c2Br)cc1 | 99.2% (active)
Cc1ccsc1C(=O)OCC(=O)c1cc2ccccc2o1 | 95.1% (active)
